Experiments:
Thromboxane A2 receptor = target: T1, Thromboxane A2 receptor (Homo sapiens, UniProt P21731); experiment: Inhibitory binding activity against TXA2 receptor in human platelet membrane, using [3H]-SQ 29548 as the radioligand
T1 sequence (P21731 whole entry): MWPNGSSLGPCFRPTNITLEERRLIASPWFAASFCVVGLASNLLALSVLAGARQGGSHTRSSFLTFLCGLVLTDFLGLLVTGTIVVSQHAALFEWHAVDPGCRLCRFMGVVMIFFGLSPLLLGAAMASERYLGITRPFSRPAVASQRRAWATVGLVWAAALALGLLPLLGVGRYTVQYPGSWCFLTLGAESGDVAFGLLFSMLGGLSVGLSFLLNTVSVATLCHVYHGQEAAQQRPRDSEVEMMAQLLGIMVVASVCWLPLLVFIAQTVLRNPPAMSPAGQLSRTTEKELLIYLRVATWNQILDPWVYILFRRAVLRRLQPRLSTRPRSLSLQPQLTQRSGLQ
Outline: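 Competition binding of [3H]-SQ 29,548 to TxA2 receptors in human platelet membranes, measured as inhibition of specific binding. Kd (inhibition constant) was calculated from each compound's I50 value. A slope factor is also reported.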

Homo sapiens [1] = species: Homo sapiens; experiment: Inhibitory activity against platelet aggregation, induced by U-46619 in human platelet rich plasma; assay type: functional
Outline: (§1)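 Human platelet-rich plasma. Aggregation was induced by exogenous arachidonic acid or by the TxA2 mimetic U-46,619, each at a single fixed agonist level. I50 was taken as the antagonist concentration giving 50% inhibition of aggregation.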

[2] = Partition coefficient (logP); assay type: physicochemical; conditions: octanol/water
Outline: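 log P came from reversed-phase TLC Rm values on C18 plates. Eluent was acetone in 0.5 M aqueous KBr, buffered with 0.25 N triethylammonium phosphate to pH 7.3. Values were converted with a calibration curve built from shake-flask partition coefficients (pH 7.0) of seven oxabicycloheptane compounds spanning a range of lipophilicities.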

Mus musculus [3] = experiment: In vivo duration of action required to prevent death in mice, after i.v. administration of U-46619 (2 mg/kg) at 0.2 mg/kg p.o.; conditions: po
Homo sapiens [4] = species: Homo sapiens; experiment: Inhibitory activity against platelet aggregation, induced by arachidonic acid in human platelet rich plasma; assay type: functional; outline: as §1
Mus musculus [5] = experiment: In vivo duration of action required to prevent death in mice, after iv administration of U-46619 (2 mg/kg) at 10 mg/kg po administration of compound

Row | SMILES | Kd (Thromboxane A2 receptor) | IC50 (Homo sapiens [1]; read-out: I 50) | logP [2] | T50 (Mus musculus [3]) | IC50 (Homo sapiens [4]; read-out: I 50) | IC50 (Homo sapiens [1]; read-out: I50) | T50 (Mus musculus [5]) | IC50 (Homo sapiens [4]; read-out: I50)
1 | C#CCCCCCNC(=O)c1coc(C2C3CCC(O3)C2Cc2ccccc2CCC(=O)O)n1 (stereo not given) | 4.7 nM | 31 nM | 0.87 | 11.1 h | 14 nM |  |  | 
2 | CCCCCNC(=O)c1coc(C2C3CCC(O3)C2Cc2ccccc2CCC(=O)O)n1 (stereo not given) [BMS-180291] | 4 nM |  | 1.61 | 14.4 h |  | 21 nM | 29.4 h | 
3 | CC(C)(CCCCNC(=O)c1coc(C2C3CCC(O3)C2Cc2ccccc2CCC(=O)O)n1)C(=O)O (stereo not given) |  |  | 0.5 |  |  |  |  | 64 nM
4 | O=C(O)CCc1ccccc1CC1C2CCC(O2)C1c1nc(C(=O)NCCCCc2ccc(Cl)cc2)co1 (stereo not given) | 0.2 nM |  | 3.52 | 18.6 h |  |  |  | 
5 | O=C(O)CCc1ccccc1CC1C2CCC(O2)C1c1nc(C(=O)NC2CCCCC2)co1 (stereo not given) | 4.5 nM |  | 0.89 | 8.3 h |  |  |  | 
6 | O=C(O)CCc1ccccc1CC1C2CCC(O2)C1c1nc(C(=O)Nc2ccc(Cl)cc2)co1 (stereo not given) |  |  | 2.52 | 25.8 h |  |  |  | 6 nM
7 | O=C(O)CCc1ccccc1CC1C2CCC(O2)C1c1nc(/C=C/CCCCC2CCCCC2)co1 (stereo not given) |  |  |  |  |  | 2760 nM |  | 320 nM
8 | CNC(=O)c1coc(C2C3CCC(O3)C2Cc2ccccc2CCC(=O)O)n1 (stereo not given) | 45 nM |  | -0.11 | 7.5 h |  |  |  | 
9 | O=C(O)CCCc1ccccc1CC1C2CCC(O2)C1c1nc(C(=O)NCCCCC2CCCCC2)co1 (stereo not given) | 0.85 nM |  |  |  |  |  |  | 6 nM
10 | O=C(O)COc1ccccc1CC1C2CCC(O2)C1c1nc(C(=O)NCCCCC2CCCCC2)co1 (stereo not given) | 3.2 nM |  |  |  |  | 8 nM |  | 7 nM
11 | O=C(O)CCc1ccccc1CC1C2CCC(O2)C1c1nc(C(=O)NCCCCC(F)(F)F)co1 (stereo not given) | 4.8 nM |  | 1.59 |  |  | 29 nM |  | 12 nM
12 | O=C(O)Cc1ccccc1CC1C2CCC(O2)C1c1nc(C(=O)NCCCCC2CCCCC2)co1 (stereo not given) | 19 nM |  |  |  |  | 97 nM |  | 14 nM
13 | O=C(O)CCc1ccccc1CC1C2CCC(O2)C1c1nc(C(=O)OCCCCC2CCCCC2)co1 (stereo not given) | 1 nM |  |  |  |  | 10 nM |  | 2 nM
14 | CN(CCCCC1CCCCC1)C(=O)c1coc(C2C3CCC(O3)C2Cc2ccccc2CCC(=O)O)n1 (stereo not given) |  |  | 3.89 |  |  |  |  | 2 nM
15 | O=C(O)CCc1ccccc1CC1C2CCC(O2)C1c1nc(C(=O)CCCCCC2CCCCC2)co1 (stereo not given) | 0.05 nM |  |  |  |  | 11 nM |  | 4 nM
16 | CC(C)NC(=O)c1coc(C2C3CCC(O3)C2Cc2ccccc2CCC(=O)O)n1 (stereo not given) | 26 nM |  | 0.05 | 10 h |  | 63 nM |  | 7 nM
17 | O=C(O)CCc1ccccc1CCC1C2CCC(O2)C1c1nc(C(=O)NCCCCC2CCCCC2)co1 (stereo not given) |  |  |  |  |  | 616 nM |  | 63 nM
18 | O=C(O)CCc1ccccc1CC1C2CCC(O2)C1c1nc(C(=O)NCCCCCO)co1 (stereo not given) | 20 nM |  | 1.07 |  |  | 35 nM |  | 15 nM
19 | O=C(O)CCc1ccccc1CC1C2CCC(O2)C1c1nc(C(=O)NCCCCc2ccc(F)cc2)co1 (stereo not given) | 3.9 nM |  | 2.17 | 22.5 h |  | 11 nM |  | 4 nM
20 | CCCCCCCNC(=O)c1coc(C2C3CCC(O3)C2Cc2ccccc2CCC(=O)O)n1 (stereo not given) | 0.2 nM |  | 2.88 | 9.5 h |  |  | 27.4 h | 
21 | COc1ccc(CCCCNC(=O)c2coc(C3C4CCC(O4)C3Cc3ccccc3CCC(=O)O)n2)cc1 (stereo not given) | 0.3 nM |  | 2.49 |  |  | 62 nM |  | 16 nM
22 | O=C(O)CCc1ccccc1CC1C2CCC(O2)C1c1nc(C(=S)NCCCCC2CCCCC2)co1 (stereo not given) | 10.6 nM |  |  |  |  | 9 nM |  | 2 nM
23 | O=C(O)CCc1ccccc1CC1C2CCC(O2)C1c1nc(C(=O)NCCC2CCCCC2)co1 (stereo not given) | 0.7 nM |  | 1.03 | 8.3 h |  |  |  | 2 nM
24 | CC(C)(Cc1ccccc1CC1C2CCC(O2)C1c1nc(C(=O)NCCCCC2CCCCC2)co1)C(=O)O (stereo not given) | 36 nM |  |  |  |  | 13 nM |  | 4 nM
25 | O=C(O)CCc1ccccc1CC1C2CCC(O2)C1c1nc(C(=O)NCCCCc2ccc(O)cc2)co1 (stereo not given) | 0.5 nM |  | 1.49 |  |  |  |  | 12 nM
26 | CS(=O)(=O)NC(=O)CCc1ccccc1CC1C2CCC(O2)C1c1nc(C(=O)NCCCCC2CCCCC2)co1 (stereo not given) | 1.6 nM |  |  |  |  |  |  | 2 nM

Row | SMILES | Kd (Thromboxane A2 receptor) | IC50 (Homo sapiens [1]; read-out: I 50) | logP [2] | T50 (Mus musculus [3]) | IC50 (Homo sapiens [4]; read-out: I 50) | IC50 (Homo sapiens [1]; read-out: I50) | T50 (Mus musculus [5]) | IC50 (Homo sapiens [4]; read-out: I50)
27 | O=C(O)CCc1ccccc1CC1C2CCC(O2)C1c1nc(C(=O)NCCCCN2CCCCC2)co1 (stereo not given) | 22 nM |  | 0.53 |  |  | 137 nM |  | 30 nM
28 | O=C(O)CCc1ccccc1CC1C2CCC(O2)C1c1nc(C(=O)NCCCCC(=O)NC2CCCCC2)co1 (stereo not given) | 22 nM |  | 1.18 |  |  | 82 nM |  | 27 nM
29 | CC(C)(C)NC(=O)c1coc(C2C3CCC(O3)C2Cc2ccccc2CCC(=O)O)n1 (stereo not given) | 19 nM |  | -0.02 | 7.4 h |  | 61 nM |  | 12 nM
30 | CCC(C)(C)NC(=O)c1coc(C2C3CCC(O3)C2Cc2ccccc2CCC(=O)O)n1 (stereo not given) | 0.8 nM |  | 0.51 | 8.8 h |  | 30 nM |  | 12 nM
31 | O=C(NCCCCC1CCCCC1)c1coc(C2C3CCC(O3)C2Cc2ccccc2C(=O)O)n1 (stereo not given) |  |  |  |  |  | 171 nM |  | 52 nM
32 | CC(C)(C)CCCCNC(=O)c1coc(C2C3CCC(O3)C2Cc2ccccc2CCC(=O)O)n1 (stereo not given) | 0.6 nM |  | 3.41 | 36.5 h |  | 35 nM |  | 8 nM
33 | COc1ccc(NC(=O)c2coc(C3C4CCC(O4)C3Cc3ccccc3CCC(=O)O)n2)cc1 (stereo not given) |  |  | 0.95 |  |  |  |  | 6 nM
34 | O=C(O)CCc1ccccc1CC1C2CCC(O2)C1c1nc(C(=O)NCCCCC2CCCCC2)co1 (stereo not given) |  |  | 3.93 | 22.5 h |  |  | 49.6 h | 
35 | O=C(O)c1cccc(CCC2C3CCC(O3)C2c2nc(C(=O)NCCCCC3CCCCC3)co2)c1 (stereo not given) | 18.4 nM |  |  |  |  |  |  | 110 nM
36 | NC(=O)c1coc(C2C3CCC(O3)C2Cc2ccccc2CCC(=O)O)n1 (stereo not given) |  |  | -0.78 |  |  | 258 nM |  | 44 nM
37 | CSc1ccc(CCCCNC(=O)c2coc(C3C4CCC(O4)C3Cc3ccccc3CCC(=O)O)n2)cc1 (stereo not given) | 2.9 nM |  | 1.66 |  |  |  |  | 6 nM
38 | O=C(O)CCc1ccccc1CC1C2CCC(O2)C1c1nc(C(=O)NCCc2ccccc2)co1 (stereo not given) | 0.7 nM |  | 0.98 | 4 h |  | 30 nM |  | 9 nM
39 | O=C(O)CCc1ccccc1CC1C2CCC(O2)C1c1nc(CO)co1 (stereo not given) |  |  |  |  |  |  |  | 31000 nM
40 | O=C(O)CCc1ccccc1CC1C2CCC(O2)C1c1nc(C(=O)NCCCCc2ccccc2)co1 (stereo not given) | 0.3 nM |  | 1.8 | 20 h |  | 13 nM |  | 4 nM
41 | CS(=O)(=O)c1ccc(CCCCNC(=O)c2coc(C3C4CCC(O4)C3Cc3ccccc3CCC(=O)O)n2)cc1 (stereo not given) |  |  | 0.32 |  |  |  |  | 26 nM
42 | CCCCCN(C)C(=O)c1coc(C2C3CCC(O3)C2Cc2ccccc2CCC(=O)O)n1 (stereo not given) | 11 nM |  | 1 | 11.3 h |  |  |  | 9 nM
43 | O=C(O)Cc1ccccc1CCC1C2CCC(O2)C1c1nc(C(=O)NCCCCC2CCCCC2)co1 (stereo not given) |  |  |  |  |  |  |  | 1580 nM
44 | O=C(O)Cc1cccc(CC2C3CCC(O3)C2c2nc(C(=O)NCCCCC3CCCCC3)co2)c1 (stereo not given) | 1.2 nM |  |  |  |  | 34 nM |  | 12 nM
45 | O=C(NCCCCC1CCCCC1)c1coc(C2C3CCC(O3)C2Cc2ccccc2CCCO)n1 (stereo not given) | 112 nM |  |  |  |  |  |  | 1540 nM
46 | CC(C)(C)CCNC(=O)c1coc(C2C3CCC(O3)C2Cc2ccccc2CCC(=O)O)n1 (stereo not given) | 2.9 nM |  | 1.23 | 13.5 h |  | 28 nM |  | 8 nM
47 | CCOC(=O)CCc1ccccc1CC1C2CCC(O2)C1c1nc(C(=O)NCCCCC2CCCCC2)co1 (stereo not given) |  |  |  |  |  |  |  | 290 nM
48 | O=C(O)CCc1ccccc1CC1C2CCC(O2)C1c1nc(C(=O)Nc2ccccc2)co1 (stereo not given) |  |  | 1.19 |  |  |  |  | 12 nM
49 | CCCCCCCCCCNC(=O)c1coc(C2C3CCC(O3)C2Cc2ccccc2CCC(=O)O)n1 (stereo not given) | 5.8 nM |  | 3.86 | 4.3 h |  |  |  | 
50 | NC(=O)CCc1ccccc1CC1C2CCC(O2)C1c1nc(C(=O)NCCCCC2CCCCC2)co1 (stereo not given) |  |  |  |  |  |  |  | 1070 nM
51 | O=C(O)Cc1cccc(CCC2C3CCC(O3)C2c2nc(C(=O)NCCCCC3CCCCC3)co2)c1 (stereo not given) | 16.3 nM |  |  |  |  |  |  | 146 nM
52 | CCCNC(=O)c1coc(C2C3CCC(O3)C2Cc2ccccc2CCC(=O)O)n1 (stereo not given) | 10 nM |  | 0.4 | 2.3 h |  | 53 nM |  | 8 nM

From ChEMBL document CHEMBL1126688, “Interphenylene 7-oxabicyclo[2.2.1]heptane oxazoles. Highly potent, selective, and long-acting thromboxane A2 receptor antagonists” (J Med Chem, 1993)
